Results from ChEMBL document CHEMBL1157882, “Novel 2-[(benzylamino)methyl]pyrrolidine-3,4-diol derivatives as alpha-mannosidase inhibitors and with antitumor activities against hematological and solid malignancies” (Bioorg Med Chem, 2010).
Active and inactive are the calls of the source. The rule behind the calls is not given here.

Columns and labels:
Jurkat [1] = experiment: Cytotoxicity against human Jurkat cells after 72 hrs by colorimetric assay; assay type: functional, cell-based
MCF7 = experiment: Cytotoxicity against human MCF7 cells after 72 hrs by colorimetric assay; assay type: functional, cell-based
In short: (§1)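 Cells grown in McCoy's medium (adherent lines) or RPMI-1640 (U266), each with 10% FBS, L-glutamine and antibiotics, at 37 °C in 5% CO₂. Compound dissolved as a 100 mM DMSO stock, final DMSO ≤0.4%. Cells were exposed for 72 h across a 10^-2 to 400 µM range. Viability was read by CellTiter 96 Aqueous (2–4 h incubation, absorbance 490 nm). Triplicate wells; IC50 from curve fitting.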

MDA-MB-231 = experiment: Cytotoxicity against human MDA-MB-231 cells after 72 hrs by colorimetric assay; assay type: functional, cell-based; in short: as §1
U-266 = experiment: Cytotoxicity against human U266 cells after 72 hrs by colorimetric assay; assay type: functional, cell-based; in short: as §1
[2] = molecular target: Beta-galactosidase (Escherichia coli) (UniProt Q8VNN2); experiment: Inhibition of beta-galactosidase from Escherichia coli at 1 mM at pH 7
Beta-galactosidase (Escherichia coli), sequence (Q8VNN2 whole entry, looked up): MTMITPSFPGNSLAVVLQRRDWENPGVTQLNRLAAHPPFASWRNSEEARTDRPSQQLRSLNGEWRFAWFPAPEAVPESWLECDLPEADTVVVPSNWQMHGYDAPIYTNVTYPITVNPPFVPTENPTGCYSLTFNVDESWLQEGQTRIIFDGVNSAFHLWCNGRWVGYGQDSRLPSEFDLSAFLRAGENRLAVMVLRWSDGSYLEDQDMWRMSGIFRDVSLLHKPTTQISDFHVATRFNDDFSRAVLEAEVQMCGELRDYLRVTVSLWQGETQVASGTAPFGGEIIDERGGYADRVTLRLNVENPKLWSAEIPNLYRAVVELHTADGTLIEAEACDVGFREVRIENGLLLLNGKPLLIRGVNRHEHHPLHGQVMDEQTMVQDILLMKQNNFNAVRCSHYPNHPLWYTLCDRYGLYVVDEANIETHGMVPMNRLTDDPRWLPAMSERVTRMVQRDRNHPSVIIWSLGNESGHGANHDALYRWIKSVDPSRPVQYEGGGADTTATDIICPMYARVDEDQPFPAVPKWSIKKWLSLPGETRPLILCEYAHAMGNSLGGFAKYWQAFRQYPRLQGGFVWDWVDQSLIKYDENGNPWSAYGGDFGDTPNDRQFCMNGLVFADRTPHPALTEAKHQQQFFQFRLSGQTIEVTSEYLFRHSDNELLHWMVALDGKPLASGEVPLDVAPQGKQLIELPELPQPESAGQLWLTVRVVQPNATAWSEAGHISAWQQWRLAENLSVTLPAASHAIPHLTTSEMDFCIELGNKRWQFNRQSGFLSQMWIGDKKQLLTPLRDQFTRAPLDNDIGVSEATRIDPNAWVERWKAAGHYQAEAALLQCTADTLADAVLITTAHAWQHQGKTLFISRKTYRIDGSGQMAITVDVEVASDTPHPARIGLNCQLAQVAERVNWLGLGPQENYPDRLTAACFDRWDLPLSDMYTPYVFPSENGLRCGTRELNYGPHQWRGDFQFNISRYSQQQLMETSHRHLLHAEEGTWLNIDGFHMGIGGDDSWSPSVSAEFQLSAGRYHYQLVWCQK
In short: (§2)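 Glycosidase panel of commercial enzymes assayed at each enzyme's optimal pH with compound at 1 mM; percentage inhibition of enzyme activity calculated.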

Helix pomatia = experiment: Inhibition of beta-mannosidase from snail at pH 4; parameters: concentration or dose not given beside the values; conditions: concentration not given here
SK-BR-3 = experiment: Cytotoxicity against human SKBR3 cells after 72 hrs by colorimetric assay; assay type: functional, cell-based; in short: as §1
[3] = Cytotoxicity against human U87 cells after 72 hrs by colorimetric assay; assay type: functional, cell-based, U-87MG ATCC; in short: as §1
Saccharomyces cerevisiae = experiment: Inhibition of alpha-glucosidase from yeast at 1 mM at pH 7; in short: as §2
Prunus dulcis = experiment: Inhibition of beta-glucosidase from almond at 1 mM at pH 5; in short: as §2
[4] = molecular target: Alpha-galactosidase (Coffea arabica) (UniProt Q42656); experiment: Inhibition of alpha-galactosidase from coffee beans at 1 mM at pH 6; in short: as §2
Alpha-galactosidase (Coffea arabica), sequence (Q42656 16-378 limits assumed): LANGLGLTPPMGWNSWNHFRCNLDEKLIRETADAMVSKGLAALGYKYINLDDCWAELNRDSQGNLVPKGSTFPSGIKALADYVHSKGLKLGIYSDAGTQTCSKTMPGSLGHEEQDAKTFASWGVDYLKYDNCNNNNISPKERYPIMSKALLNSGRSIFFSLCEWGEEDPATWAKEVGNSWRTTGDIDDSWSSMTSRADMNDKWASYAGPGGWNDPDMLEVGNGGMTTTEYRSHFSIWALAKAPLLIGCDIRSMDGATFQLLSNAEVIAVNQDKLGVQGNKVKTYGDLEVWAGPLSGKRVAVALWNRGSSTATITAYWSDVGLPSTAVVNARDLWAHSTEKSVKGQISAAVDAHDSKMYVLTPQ

PC-3 = experiment: Cytotoxicity against human PC3 cells after 72 hrs by colorimetric assay; assay type: functional, cell-based; in short: as §1
[5] = molecular target: T1, Tissue alpha-L-fucosidase (Bos taurus) (UniProt Q2KIM0); experiment: Inhibition of alpha-L-fucosidase from bovine kidney at 1 mM at pH 6; in short: as §2
T1 sequence (whole entry): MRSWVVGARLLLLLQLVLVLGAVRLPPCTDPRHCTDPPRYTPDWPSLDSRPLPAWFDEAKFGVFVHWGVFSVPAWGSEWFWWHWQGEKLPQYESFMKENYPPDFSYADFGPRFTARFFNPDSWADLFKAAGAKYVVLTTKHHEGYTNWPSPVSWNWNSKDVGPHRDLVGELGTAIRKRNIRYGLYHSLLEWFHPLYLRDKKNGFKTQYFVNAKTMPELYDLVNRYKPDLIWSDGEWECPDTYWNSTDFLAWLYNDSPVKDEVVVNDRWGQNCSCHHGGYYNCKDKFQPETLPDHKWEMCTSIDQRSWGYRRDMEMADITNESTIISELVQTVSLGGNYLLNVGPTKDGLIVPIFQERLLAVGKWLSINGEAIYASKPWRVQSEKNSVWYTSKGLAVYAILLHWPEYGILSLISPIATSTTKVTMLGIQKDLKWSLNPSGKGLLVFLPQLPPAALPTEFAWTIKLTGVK

Oryza sativa = experiment: Inhibition of alpha-glucosidase from rice at 1 mM at pH 4; in short: as §2
[6] = Inhibition of alpha-mannosidase from jack bean at pH 5; parameters: species or system Canavalia ensiformis
Aspergillus niger = experiment: Inhibition of beta-xylosidase from Aspergillus niger at pH 5; parameters: concentration or dose not given beside the values; conditions: concentration not given here
Canavalia ensiformis [7] = experiment: Inhibition of beta-N-acetylglucosaminidase from jack bean at pH 5; parameters: concentration or dose not given beside the values; conditions: concentration not given here
A549 = experiment: Cytotoxicity against human A549 cells after 72 hrs by colorimetric assay; assay type: functional, cell-based; in short: as §1
BT-474 = experiment: Cytotoxicity against human BT474 cells after 72 hrs by colorimetric assay; assay type: functional, cell-based; in short: as §1
[8] = molecular target: T2, Beta-galactosidase (Aspergillus oryzae) (UniProt Q2U7N3); experiment: Inhibition of beta-galactosidase from Aspergillus oryzae at 1 mM at pH 4; in short: as §2
T2 sequence (whole entry): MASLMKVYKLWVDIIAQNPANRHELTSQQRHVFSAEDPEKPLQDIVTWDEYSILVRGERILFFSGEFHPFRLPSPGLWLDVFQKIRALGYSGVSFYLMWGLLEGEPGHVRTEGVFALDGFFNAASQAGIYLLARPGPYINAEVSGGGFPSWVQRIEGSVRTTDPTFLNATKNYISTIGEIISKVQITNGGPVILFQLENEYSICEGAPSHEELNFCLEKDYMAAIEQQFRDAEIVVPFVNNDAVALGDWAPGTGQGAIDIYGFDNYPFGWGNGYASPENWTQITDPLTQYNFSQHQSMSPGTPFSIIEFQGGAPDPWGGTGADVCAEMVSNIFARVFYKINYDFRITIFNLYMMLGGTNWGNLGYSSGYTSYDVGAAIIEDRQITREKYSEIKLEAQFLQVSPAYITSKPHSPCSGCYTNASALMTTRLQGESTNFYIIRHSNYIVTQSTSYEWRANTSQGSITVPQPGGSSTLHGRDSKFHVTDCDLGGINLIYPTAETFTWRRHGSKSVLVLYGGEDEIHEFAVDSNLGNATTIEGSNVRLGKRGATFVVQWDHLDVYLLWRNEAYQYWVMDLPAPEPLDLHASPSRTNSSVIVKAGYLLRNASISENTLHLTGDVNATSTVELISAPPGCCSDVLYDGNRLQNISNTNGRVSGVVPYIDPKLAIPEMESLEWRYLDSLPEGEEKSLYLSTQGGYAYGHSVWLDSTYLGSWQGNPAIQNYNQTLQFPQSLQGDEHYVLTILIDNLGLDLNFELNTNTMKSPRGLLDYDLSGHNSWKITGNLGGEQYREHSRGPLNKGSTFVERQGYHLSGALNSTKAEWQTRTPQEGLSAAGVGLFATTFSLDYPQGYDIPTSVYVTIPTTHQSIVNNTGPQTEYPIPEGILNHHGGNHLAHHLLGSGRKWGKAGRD

Bos taurus = species on record: Bos taurus; experiment: Inhibition of beta-N-acetylglucosaminidase from bovine kidney at pH 4; parameters: concentration or dose not given beside the values; conditions: concentration not given here
[9] = molecular target: Glucoamylase (Aspergillus niger) (UniProt P69328); experiment: Inhibition of amyloglucosidase from Aspergillus niger at 1 mM at pH 5; in short: as §2
Glucoamylase (Aspergillus niger), sequence (P69328 whole entry): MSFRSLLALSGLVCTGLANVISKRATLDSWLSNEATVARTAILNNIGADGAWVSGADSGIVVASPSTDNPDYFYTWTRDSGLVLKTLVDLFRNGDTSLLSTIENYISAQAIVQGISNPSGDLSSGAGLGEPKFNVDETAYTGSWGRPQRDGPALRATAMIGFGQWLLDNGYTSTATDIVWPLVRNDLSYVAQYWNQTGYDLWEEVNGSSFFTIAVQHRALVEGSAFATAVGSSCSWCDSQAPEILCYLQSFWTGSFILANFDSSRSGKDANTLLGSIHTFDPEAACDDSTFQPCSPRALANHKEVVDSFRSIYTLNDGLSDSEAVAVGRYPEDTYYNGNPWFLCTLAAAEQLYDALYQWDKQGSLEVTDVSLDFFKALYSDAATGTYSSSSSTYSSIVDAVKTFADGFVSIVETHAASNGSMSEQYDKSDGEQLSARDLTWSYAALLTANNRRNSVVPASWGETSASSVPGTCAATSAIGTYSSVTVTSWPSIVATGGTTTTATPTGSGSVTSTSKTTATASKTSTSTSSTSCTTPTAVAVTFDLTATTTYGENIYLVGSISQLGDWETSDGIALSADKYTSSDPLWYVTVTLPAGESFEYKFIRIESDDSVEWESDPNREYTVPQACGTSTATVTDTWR

Canavalia ensiformis [10] = experiment: Inhibition of alpha-mannosidase from jack bean at 1 mM at pH 5; in short: as §2
Jurkat [11] = experiment: Cytotoxicity in human Jurkat cells overexpressing Bcl2 assessed as cell death at 40 uM after 72 hrs by propidium iodide-staining based flow cytometry; assay type: functional
In short: (§3)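 Jurkat T cells stably overexpressing Bcl-2, plus vector controls, in RPMI-1640 with 10% FBS. Seeded at 4×10⁴ per well and treated for 72 h with 40 µM etoposide, 2 µM doxorubicin or 50 µM compound. Dead cells counted by propidium iodide staining and flow cytometry; means of triplicates with SD.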

Jurkat [12] = experiment: Cytotoxicity in human Jurkat cells overexpressing Bcl2 assessed as cell death at 2 uM after 72 hrs by propidium iodide-staining based flow cytometry; assay type: functional; in short: as §3
[13] = Homo sapiens, Jurkat, 72 h, read-out: IC50
[14] = Homo sapiens, MCF7, 72 h, read-out: IC50
[15] = Homo sapiens, MDA-MB-231, 72 h, read-out: IC50
[16] = Homo sapiens, U-266, 72 h, read-out: IC50
[17] = Homo sapiens, SK-BR-3, 72 h, read-out: IC50
[18] = Homo sapiens, U-87 MG, 72 h, read-out: IC50
[19] = Homo sapiens, PC-3, 72 h, read-out: IC50
[20] = Homo sapiens, A549, 72 h, read-out: IC50
[21] = Homo sapiens, BT-474, 72 h, read-out: IC50

Compound | IC50 (Jurkat [1]; [13]) [µM] | IC50 (MCF7; [14]) [µM] | IC50 (MDA-MB-231; [15]) [µM] | IC50 (U-266; [16]) [µM] | inhibition [2] [%] | inhibition (Helix pomatia) [%] | IC50 (SK-BR-3; [17]) [µM] | inhibition (Saccharomyces cerevisiae) [%] | inhibition (Prunus dulcis) [%] | inhibition [4] [%] | inhibition [5] [%] | inhibition (Oryza sativa) [%] | IC50 [6] [µM] | Ki [6] [µM] | inhibition (Aspergillus niger) [%] | inhibition (Canavalia ensiformis [7]) [%] | inhibition [8] [%] | inhibition (Bos taurus) [%] | inhibition [9] [%] | inhibition (Canavalia ensiformis [10]) [%] | further results
COc1ccc([C@H](CO)NC[C@H]2NC[C@H](O)[C@@H]2O)cc1 | > 200 | > 200 | > 200 | > 200 | < 10 | < 10 | > 200 | 41 | 62 | < 10 | < 10 | < 10 | 0.8 | 0.5 | 28 | < 10 | < 10 | < 10 | < 10 | 98 | IC50 [3, 18]: > 200 µM; IC50 (PC-3; [19]): > 200 µM; IC50 (A549; [20]): > 200 µM; IC50 (BT-474; [21]): > 200 µM
COc1cc([C@@H]2c3cc4c(cc3[C@@H](O[C@@H]3O[C@@H]5CO[C@@H](C)O[C@H]5[C@H](O)[C@H]3O)[C@H]3COC(=O)[C@H]23)OCO4)cc(OC)c1O | – | – | – | – | – | – | – | – | – | – | – | – | – | – | – | – | – | – | – | – | Activity (Jurkat [11]): inactive
COc1cccc2c1C(=O)c1c(O)c3c(c(O)c1C2=O)C[C@@](O)(C(=O)CO)C[C@@H]3O[C@H]1C[C@H](N)[C@H](O)[C@H](C)O1 | – | – | – | – | – | – | – | – | – | – | – | – | – | – | – | – | – | – | – | – | Activity (Jurkat [12]): inactive
C=CCOc1ccc([C@H](CO)NC[C@H]2NC[C@H](O)[C@@H]2O)cc1 | > 200 | > 200 | > 200 | > 200 | < 10 | < 10 | > 200 | 41 | 72 | < 10 | < 10 | < 10 | 0.9 | 0.5 | 28 | < 10 | < 10 | < 10 | < 10 | 99 | IC50 [3, 18]: > 200 µM; IC50 (PC-3; [19]): > 200 µM; IC50 (A549; [20]): > 200 µM; IC50 (BT-474; [21]): > 200 µM
OC[C@H](NC[C@H]1NC[C@H](O)[C@@H]1O)c1ccc(OCc2ccccc2)cc1 | – | – | – | – | < 10 | < 10 | – | 45 | 40 | < 10 | < 10 | < 10 | 1.4 | 0.6 | 45 | < 10 | < 10 | < 10 | < 10 | 99 | IC50 (Jurkat [1]; jurkat): Not Active; IC50 (MCF7; mcf7): Not Active; IC50 (MDA-MB-231; mda-mb-231): Not Active; IC50 (U-266; u-266): Not Active; IC50 (SK-BR-3; sk-br-3): Not Active; IC50 ([3]; u-87mg atcc): Not Active; IC50 (PC-3; pc-3): Not Active; IC50 (A549; a549): Not Active; IC50 (BT-474; bt-474): Not Active
OC[C@H](NC[C@H]1NC[C@H](O)[C@@H]1O)c1ccc(-c2ccccc2)cc1 | > 200 | > 200 | > 200 | > 200 | < 10 | < 10 | > 200 | 24 | 20 | < 10 | < 10 | < 10 | 1.4 | 0.9 | 50 | < 10 | < 10 | < 10 | < 10 | 99 | IC50 [3, 18]: > 200 µM; IC50 (PC-3; [19]): > 200 µM; IC50 (A549; [20]): > 200 µM; IC50 (BT-474; [21]): > 200 µM
OC[C@H](NC[C@H]1NC[C@H](O)[C@@H]1O)c1ccc(-c2ccsc2)cc1 | – | – | – | – | < 10 | < 10 | – | < 10 | 36 | < 10 | < 10 | < 10 | 1.1 | 0.8 | 50 | < 10 | < 10 | < 10 | < 10 | 97 | IC50 (Jurkat [1]; jurkat): Not Active; IC50 (MCF7; mcf7): Not Active; IC50 (MDA-MB-231; mda-mb-231): Not Active; IC50 (U-266; u-266): Not Active; IC50 (SK-BR-3; sk-br-3): Not Active; IC50 ([3]; u-87mg atcc): Not Active; IC50 (PC-3; pc-3): Not Active; IC50 (A549; a549): Not Active; IC50 (BT-474; bt-474): Not Active
